Measurements of several laboratories.
Read-out: cell growth or viability

| SMILES | cell line | technique | tested at | time | viability [%] |
| --- | --- | --- | --- | --- | --- |
| CC(=NNC(=O)c1ccncc1)c1ccc(Nc2nnc(-c3ccc(Cl)cc3)c3ccccc23)cc1 | HepG2 | MTT | 1.25 µM | 24 h | 5.31 |
| CC(C)(C)c1cnc(CSc2cnc(NC(=O)C3CCN(CCCCSc4cccc5c4C(=O)N(C4CCC(=O)NC4=O)C5=O)CC3)s2)o1 (stereo not drawn) | HH | CCK-8 | 0.2 µM | – | 1.85 |
| CCOC(=O)c1nn(-c2cccc(Cl)c2)/c(=N/N=C(\C)c2ccc(NC(=O)c3ccccc3)cc2)s1 | HepG2 | MTT | 78 nM | – | 81.9 |
| O=C(C=Cc1ccccc1)Nc1ccc(Oc2nnc(-c3ccc(Cl)cc3)c3ccccc23)cc1 | HepG2 | MTT | 10 µM | 24 h | 2.63 |
| CC(C)(C)c1cnc(CSc2cnc(NC(=O)C3CCN(C(=O)CCCSc4cccc5c4C(=O)N(C4CCC(=O)NC4=O)C5=O)CC3)s2)o1 (stereo not drawn) | HH | CCK-8 | 1 µM | – | 8.16 |
| CC(=NNC(=S)Nc1ccccc1)c1ccc(Nc2nnc(-c3ccc(Cl)cc3)c3ccccc23)cc1 | HepG2 | MTT | 10 µM | 24 h | 4.26 |
| CC(=O)c1nn(-c2ccc(C)cc2)/c(=N/N=C(\C)c2ccc(NC(=O)c3ccccc3)cc2)s1 | HepG2 | MTT | 2.5 µM | – | 6.81 |
| CC(=NNC(=O)c1ccccc1)c1ccc(Nc2nnc(-c3ccc(Cl)cc3)c3ccccc23)cc1 | HepG2 | MTT | 0.312 µM | 24 h | 99.6 |
| CCOC(=O)c1nn(-c2cccc(Cl)c2)/c(=N/N=C(\C)c2ccc(NC(=O)c3ccc(Cl)cc3)cc2)s1 | HepG2 | MTT | 2.5 µM | – | 2.86 |
| CC(C)(C)c1cnc(CSc2cnc(NC(=O)C3CCN(CCCCCSc4cccc5c4CN(C4CCC(=O)NC4=O)C5=O)CC3)s2)o1 (stereo not drawn) | HH | CCK-8 | 0.5 µM | – | 0 |
| CC(=O)c1nn(-c2ccccc2Cl)/c(=N/N=C(\C)c2ccc(NC(=O)c3ccccc3)cc2)s1 | HepG2 | MTT | 10 µM | – | 6.13 |
| S=C(Nc1ccccc1)Nc1ccc(Oc2nnc(-c3ccc(Cl)cc3)c3ccccc23)cc1 | HepG2 | MTT | 2.5 µM | 24 h | 18 |
| CC(C)(C)c1cnc(CSc2cnc(NC(=O)C3CCN(CCCCCCCCSc4cccc5c4C(=O)N(C4CCC(=O)NC4=O)C5=O)CC3)s2)o1 (stereo not drawn) | HH | CCK-8 | 50 nM | – | 92.6 |
| CC(=O)Nc1ccc(/C(C)=N/N=c2\sc(C(C)=O)nn2-c2ccc(C)cc2)cc1 | HepG2 | MTT | 5 µM | – | 86 |
| CC(=NNC(=O)COc1ccc2c(C)c(Cc3ccccc3)c(=O)oc2c1C)c1ccc(Br)cc1 | HepG2 | MTT | 0.2 µg/mL | – | 62.9 |
